test system: not listed separately; test: Aqueous solubility of the compound; type: physicochemical; settings: water

Row | solubility [µg/mL] | Structure (SMILES)
1 | < 1 | Cc1c(C(=O)NCc2cccc(C(F)(F)F)c2)cnn1-c1ccc(Cl)c(Cl)c1

biological target: T1, C-C chemokine receptor type 1 (Homo sapiens, UniProt P32246); test: Antagonist activity at recombinant CCR1 (unknown origin) expressed in non-adherent cells co-expressing Galpha16 assessed as inhibition of MIP-1 alpha-induced calcium flux by Fluo-4 NW or Calcium 4 dye based FLIPR TETRA assay; type: functional, cell-based; settings: not given
T1 sequence (P32246 whole entry): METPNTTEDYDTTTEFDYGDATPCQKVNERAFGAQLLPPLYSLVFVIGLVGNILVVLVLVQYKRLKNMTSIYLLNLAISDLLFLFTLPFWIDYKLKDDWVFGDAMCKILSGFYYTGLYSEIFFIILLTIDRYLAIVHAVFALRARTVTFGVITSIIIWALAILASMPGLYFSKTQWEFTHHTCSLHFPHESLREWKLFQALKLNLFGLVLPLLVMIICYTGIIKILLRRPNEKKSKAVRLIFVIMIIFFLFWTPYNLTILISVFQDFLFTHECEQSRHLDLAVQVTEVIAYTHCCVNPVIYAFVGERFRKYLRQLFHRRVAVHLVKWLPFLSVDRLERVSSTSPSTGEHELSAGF
Outline: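 The cells stably co-express CCR1 and Gα16 and were loaded with dye for 1 h at room temperature with probenecid (Method A: Fluo-4 NW; Method B: Calcium 4), then plated at 20,000 cells/well. Compounds were tested at 10 doses from a 3,000 nM top (A 3-fold steps, B 4-fold), in 1% DMSO and HBSS/20 mM HEPES pH 7.4. Preincubation was 1 h at room temperature in the dark (A) or 30 min at 37°C then 30 min at room temperature (B). MIP-1α was added at EC80 and the calcium flux recorded.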

Row | Structure (SMILES) | IC50 [nM]
2 | COc1cc(N2CCN(C(=O)Cn3nc(-c4ncc[nH]4)c4cccnc43)CC2)ccc1Cl [CCX354] | 2
3 | Cc1c(C(=O)N[C@@H](C)c2cccc(C(F)(F)F)c2F)cnn1-c1ccc(Cl)cc1 | 28
4 | O=C(NCc1cccc(C(F)(F)F)c1)c1cnn(-c2ccc(Cl)c(Cl)c2)c1 | > 3000
5 | Cc1nn(-c2ccc(Cl)c(Cl)c2)c(C)c1C(=O)NCc1cccc(C(F)(F)F)c1 | > 3000
6 | CC[C@H](NC(=O)c1cnn(-c2ccc(Cl)cc2)c1C)c1cccc(C(F)(F)F)c1F | 13
7 | Cc1nc(-c2ccc(Cl)cc2)sc1C(=O)NCc1cccc(C(F)(F)F)c1 | > 3000
8 | Cn1cc(C(=O)NCc2cccc(C(F)(F)F)c2)nc1-c1ccc(Cl)cc1 | > 3000
9 | Cn1c(C(=O)NCc2cccc(C(F)(F)F)c2)cnc1-c1ccc(Cl)cc1 | > 3000
10 | Cc1cc(-c2ccc(Cl)cc2)sc1C(=O)NCc1cccc(C(F)(F)F)c1 | 1900
11 | O=C(NCc1cccc(C(F)(F)F)c1)c1cnn(-c2ccc(Cl)cc2)c1C(F)(F)F | > 3000
12 | Cc1c(C(=O)NCc2cccc(C(F)(F)F)c2)nnn1-c1ccc(Cl)cc1 | 2400
13 | CC(C)(O)c1ccc2c(c1)/C(=C\CCN1CC[C@](O)(c3ccc(Cl)cc3)C(C)(C)C1)c1cccnc1CO2 | 0.8
14 | Cc1nc(C(=O)NCc2cccc(C(F)(F)F)c2)nn1-c1ccc(Cl)cc1 | > 3000
15 | COCc1c(C(=O)NCc2cccc(C(F)(F)F)c2)cnn1-c1ccc(Cl)cc1 | > 3000
16 | Cc1cccc(-n2ncc(C(=O)NCc3cccc(C(F)(F)F)c3)c2C)c1 | > 3000
17 | Cc1c(C(=O)NCc2cccc(C(F)(F)F)c2)cnn1-c1ccccc1Cl | > 3000
18 | CC(C)[C@@H](NC(=O)NCC(C)(C)O)C(=O)N1CC[C@](O)(c2ccc(Cl)cc2)C(C)(C)C1 [BMS-817399] | 3
19 | Cc1c(C(=O)NCc2cccc(C(F)(F)F)c2)cnn1-c1cccc(C(F)(F)F)c1 | > 3000
20 | CCC[C@H](NC(=O)c1cnn(-c2ccc(Cl)cc2)c1C)c1cccc(C(F)(F)F)c1F | 10
21 | Cc1c(C(=O)NCc2cccc(C(F)(F)F)c2)cnn1-c1ccccc1 | > 3000
22 | Cc1cc(C(=O)NCc2cccc(C(F)(F)F)c2)c(C)n1-c1ccc(Cl)cc1 | 350
23 | Cc1c(C(=O)NCc2cccc(C(F)(F)F)c2)cnn1-c1ccc(Cl)c(Cl)c1 | 500
24 | Cc1c(C(=O)NCc2cccc(C(F)(F)F)c2)cnn1Cc1ccccc1 | > 3000

The next lines start with the values.

Row | IC50 [nM] | Structure (SMILES)
25 | > 3000 | Cc1c(C(=O)NCc2cccc(C(N)=O)c2)cnn1-c1ccc(Cl)cc1
26 | > 3000 | Cc1c(C(=O)NCc2cccc(O)c2)cnn1-c1ccc(Cl)cc1
27 | > 3000 | Nc1c(C(=O)NCc2cccc(C(F)(F)F)c2)cnn1-c1ccc(Cl)cc1
28 | 1700 | Cc1c(C(=O)NCc2ccc(S(C)(=O)=O)cc2)cnn1-c1ccc(Cl)cc1
29 | 47 | CCCC(NC(=O)c1cnn(-c2ccc(Cl)cc2)c1C)c1ccc(S(C)(=O)=O)nc1 (stereo not drawn)
30 | > 3000 | Cc1c(C(=O)NCc2ccc(S(C)(=O)=O)nc2)cnn1-c1ccc(Cl)c(Cl)c1
31 | > 3000 | Cc1c(C(=O)NCc2cccc(N)c2)cnn1-c1ccc(Cl)cc1
32 | > 3000 | CN(C)c1c(C(=O)NCc2cccc(C(F)(F)F)c2)cnn1-c1ccc(Cl)cc1
33 | > 3000 | Cc1c(C(=O)NCc2ccccn2)cnn1-c1ccc(Cl)cc1
34 | 790 | Cc1c(C(=O)NCc2cccc(C(F)(F)F)c2)cnn1-c1ccc(F)cc1
35 | > 3000 | Cc1c(C(=O)NCc2cccnc2)cnn1-c1ccc(Cl)cc1
36 | 2100 | Cc1c(C(=O)NCc2cccc(S(C)(=O)=O)c2)cnn1-c1ccc(Cl)cc1
37 | 1200 | O=C(NCc1cccc(C(F)(F)F)c1)c1cnn(-c2ccc(Cl)cc2)c1CO
38 | 960 | Cc1c(C(=O)NCc2cccc(C(F)(F)F)c2)cnn1-c1ccc([N+](=O)[O-])cc1
39 | 420 | CNS(=O)(=O)c1ccc(CNC(=O)c2cnn(-c3ccc(Cl)cc3)c2C)cc1
40 | > 3000 | Cc1c(C(=O)NCc2ccncc2)cnn1-c1ccc(Cl)cc1
41 | > 3000 | Cc1c(C(=O)NCc2ccccc2S(C)(=O)=O)cnn1-c1ccc(Cl)cc1
42 | 600 | Cc1c(C(=O)NCc2cccc(C(F)(F)F)c2)cnn1-c1ccc(Cl)cc1
43 | > 3000 | Cc1c(C(=O)NCc2cccc(C(F)(F)F)c2)cnn1-c1cccc(Cl)c1

Reference: ChEMBL document CHEMBL4371017, “Discovery and optimization of pyrazole amides as antagonists of CCR1” (Bioorg Med Chem Lett, 2019)
